According to ChEMBL document CHEMBL4765367, “Design, synthesis and antimicrobial evaluation of novel glycosylated-fluoroquinolones derivatives” (Eur J Med Chem, 2020):
Converted amounts (≈) assume the structure as drawn. Counter-ions that a name gives are not always drawn. The source made the active and inactive calls. No cut-off for these calls is given here.

What was measured:
Stachybotrys chartarum [1] = experiment: Antifungal activity against Stachybotrys chartarum IBT 7711 assessed as reduction in fungal growth incubated for 48 hrs by broth microdilution method; assay type: functional
Procedure, shortened: (§1)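 Conidia were harvested from cultures grown on malt extract agar at 30 °C for 7 d and counted by hemocytometer (mean of three counts). Stock suspensions were diluted 1:50 in malt extract broth. Compounds were made as 4.0 mg/mL DMSO stocks and two-fold serially diluted in broth. Plates were incubated at 30 °C for 48 h and read at A405. MIC is the lowest concentration with no viability. Fluconazole was the positive control, DMSO the vehicle; triplicate.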

Escherichia coli [2] = experiment: Antimicrobial activity against fluoroquinolone-resistant Escherichia coli assessed as inhibition of microbial growth incubated for 24 hrs by microbroth dilution method; assay type: functional
Staphylococcus aureus [3] = experiment: Antimicrobial activity against methicillin-sensitive Staphylococcus aureus ATCC 9253 assessed as inhibition of microbial growth incubated for 24 hrs by microbroth dilution method; assay type: functional
Procedure, shortened: (§2)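 Bacteria were grown in suitable medium at 37 °C for 24 h and adjusted to 0.5 McFarland. Compound DMSO stocks were two-fold serially diluted in broth, and 10^6 inoculum was added. Plates were incubated at 37 °C for 24 h and read at A625. MIC is the lowest concentration showing no viability. Fluoroquinolone positive controls, DMSO negative, sterility and growth controls were included; triplicate.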

Fusarium solani = experiment: Antifungal activity against Fusarium solani ATCC 36031 assessed as reduction in fungal growth incubated for 48 hrs by broth microdilution method; assay type: functional; procedure, shortened: as §1
Listeria monocytogenes = experiment: Antimicrobial activity against Listeria monocytogenes ATCC 19115 assessed as inhibition of microbial growth incubated for 24 hrs by microbroth dilution method; assay type: functional; procedure, shortened: as §2
Aspergillus flavus = experiment: Antifungal activity against Aspergillus flavus ATCC 9643 assessed as reduction in fungal growth incubated for 48 hrs by broth microdilution method; assay type: functional; procedure, shortened: as §1
Penicillium chrysogenum = experiment: Antifungal activity against Penicillium chrysogenum ATCC 10106 assessed as reduction in fungal growth incubated for 48 hrs by broth microdilution method; assay type: functional; procedure, shortened: as §1
Escherichia coli [4] = experiment: Antimicrobial activity against Escherichia coli O157:H7 assessed as inhibition of microbial growth incubated for 24 hrs by microbroth dilution method; assay type: functional
Escherichia coli [5] = experiment: Antimicrobial activity against Escherichia coli ATCC 8739 assessed as inhibition of microbial growth incubated for 24 hrs by microbroth dilution method; assay type: functional; procedure, shortened: as §2
Staphylococcus aureus [6] = experiment: Antimicrobial activity against methicillin-resistant Staphylococcus aureus ATCC 33591 assessed as inhibition of microbial growth incubated for 24 hrs by microbroth dilution method; assay type: functional
Escherichia coli [7] = experiment: Antimicrobial activity against Escherichia coli NCTC 11954 producing penicillinase assessed as inhibition of microbial growth incubated for 24 hrs by microbroth dilution method; assay type: functional; procedure, shortened: as §2
Salmonella enterica = experiment: Antimicrobial activity against Salmonella enterica ATCC 13312 assessed as inhibition of microbial growth incubated for 24 hrs by microbroth dilution method; assay type: functional; procedure, shortened: as §2
Candida albicans = experiment: Antifungal activity against Candida albicans ATCC 10231 assessed as reduction in fungal growth incubated for 48 hrs by broth microdilution method; assay type: functional
L6 = experiment: Cytotoxicity against rat L6 cells assessed as inhibition of cell viability incubated for 24 hrs by MTT assay; assay type: cell-based; conditions: L6, 24 h
Procedure, shortened: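 L6 rat myoblasts were grown in glucose-DMEM with 10% FBS, 1 mM L-glutamine, penicillin and streptomycin at 37 °C in 5% CO2. They were seeded at 2 × 10^4 cells/well and allowed to attach for 24 h. Cells were exposed to graded concentrations for 24 h, with 0.1% DMSO as vehicle. MTT (0.5 mg/mL) was added for 4 h, formazan was dissolved in DMSO, and A570 was read. Viability is given relative to vehicle. IC50 came from dose-effect curves; triplicate.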

Pseudomonas aeruginosa = experiment: Antimicrobial activity against Pseudomonas aeruginosa ATCC 9627 assessed as inhibition of microbial growth incubated for 24 hrs by microbroth dilution method; assay type: functional; procedure, shortened: as §2
Escherichia coli [8] = experiment: Potency index, ratio of norfloxacin MIC to test compound MIC for fluoroquinolone-resistant Escherichia coli measured after 24 hrs by microbroth dilution method; assay type: functional
Stachybotrys chartarum [9] = experiment: Potency index, ratio of fluconazole MIC to test compound MIC for Stachybotrys chartarum IBT 7711 measured after 48 hrs by broth microdilution method; assay type: functional
Escherichia coli [10] = experiment: Potency index, ratio of ciprofloxacin HCl MIC to test compound MIC for fluoroquinolone-resistant Escherichia coli measured after 24 hrs by microbroth dilution method; assay type: functional

Structure (SMILES) | MIC (Stachybotrys chartarum [1]) | MIC (Escherichia coli [2]) | MIC (Staphylococcus aureus [3]) | MIC (Fusarium solani) | MIC (Listeria monocytogenes) | MIC (Aspergillus flavus) | MIC (Penicillium chrysogenum) | MIC (Escherichia coli [4]) | MIC (Escherichia coli [5]) | MIC (Staphylococcus aureus [6]) | MIC (Escherichia coli [7]) | MIC (Salmonella enterica) | MIC (Candida albicans) | IC50 (L6) | MIC (Pseudomonas aeruginosa) | Ratio (Escherichia coli [8]) | Ratio (Stachybotrys chartarum [9]) | Ratio (Escherichia coli [10])
COc1c(N2C[C@@H]3CCCN(C(C)=O)[C@@H]3C2)c(F)cc2c(=O)c(C(=O)N[C@H]3C(OC(C)=O)O[C@H](COC(C)=O)[C@@H](OC(C)=O)[C@@H]3OC(C)=O)cn(C3CC3)c12 (stereo not given in full) | 324 µM (≈ 250 µg/mL) | 485 µM | inactive | 324 µM (≈ 250 µg/mL) | < 5 µM | 162 µM (≈ 125 µg/mL) | 162 µM (≈ 125 µg/mL) | 162 µM | 162 µM | 162 µM | inactive | inactive | 80.9 µM (≈ 62.5 µg/mL) | 5.53 µM | 324 µM | – | – | –
CCn1cc(C(=O)N[C@H]2C(OC(C)=O)O[C@H](COC(C)=O)[C@@H](OC(C)=O)[C@@H]2OC(C)=O)c(=O)c2cc(F)c(N3CCN(C(C)=O)CC3)cc21 (stereo not given in full) | 45.3 µM (≈ 31.3 µg/mL) | 136 µM | inactive | 181 µM (≈ 125 µg/mL) | inactive | 362 µM (≈ 250 µg/mL) | 45.3 µM (≈ 31.3 µg/mL) | 45.3 µM | inactive | 362 µM | 181 µM | 11.3 µM | 5.6 µM (≈ 3.87 µg/mL) | 5.32 µM | inactive | 2 | 2 | –
CCn1cc(C(=O)N[C@H]2C(O)O[C@H](CO)[C@@H](O)[C@@H]2O)c(=O)c2cc(F)c(N3CCN(C(C)=O)CC3)cc21 (stereo not given in full) | 120 µM (≈ 62.5 µg/mL) | 89.8 µM | inactive | 239 µM (≈ 125 µg/mL) | inactive | 478 µM (≈ 250 µg/mL) | 120 µM (≈ 62.5 µg/mL) | 59.9 µM | inactive | 478 µM | 239 µM | 14.9 µM | 59.9 µM (≈ 31.3 µg/mL) | 3.72 µM | inactive | 3 | – | –
CCn1cc(C(=O)O)c(=O)c2cc(F)c(N3CCNCC3)cc21 [NORFLOXACIN] | 196 µM (≈ 62.5 µg/mL) | 294 µM | 24.4 µM | 391 µM (≈ 125 µg/mL) | < 5.9 µM | 783 µM (≈ 250 µg/mL) | 196 µM (≈ 62.5 µg/mL) | < 5.9 µM | 48.9 µM | 24.4 µM | 24.4 µM | < 5.9 µM | < 5.9 µM | 3.43 µM | 98 µM | – | – | –
O=C(O)c1cn(C2CC2)c2cc(N3CCNCC3)c(F)cc2c1=O [CIPROFLOXACIN HYDROCHLORIDE] | 85 µM | – | < 5.2 µM | < 10.6 µM | 0.5 µM | inactive | < 10.6 µM | – | – | < 5.2 µM | – | < 5.2 µM | 0.3 µM | – | < 5.2 µM | – | – | –
CC(=O)N1CCN(c2cc3c(cc2F)c(=O)c(C(=O)N[C@H]2C(O)O[C@H](CO)[C@@H](O)[C@@H]2O)cn3C2CC2)CC1 (stereo not given in full) | 468 µM (≈ 250 µg/mL) | 702 µM | inactive | 468 µM (≈ 250 µg/mL) | inactive | 234 µM (≈ 125 µg/mL) | 234 µM (≈ 125 µg/mL) | 234 µM | inactive | inactive | inactive | inactive | inactive | 4.03 µM | inactive | – | – | –
OC(Cn1cncn1)(Cn1cncn1)c1ccc(F)cc1F [FLUCONAZOLE] | 102 µM (≈ 31.3 µg/mL) | – | – | 102 µM (≈ 31.3 µg/mL) | – | 51 µM (≈ 15.6 µg/mL) | 204 µM (≈ 62.5 µg/mL) | – | – | – | – | – | 408 µM (≈ 125 µg/mL) | – | – | – | – | –
CC(=O)OC[C@H]1OC(OC(C)=O)[C@H](NC(=O)c2cn(C3CC3)c3cc(N4CCN(C(C)=O)CC4)c(F)cc3c2=O)[C@@H](OC(C)=O)[C@@H]1OC(C)=O (stereo not given in full) | 356 µM (≈ 250 µg/mL) | 267 µM | inactive | 356 µM (≈ 250 µg/mL) | inactive | 712 µM (≈ 500 µg/mL) | < 5.6 µM | 178 µM | inactive | inactive | inactive | 11.1 µM | inactive | 3.62 µM | 11.1 µM | – | – | 2
COc1c(N2C[C@@H]3CCCN[C@@H]3C2)c(F)cc2c(=O)c(C(=O)O)cn(C3CC3)c12 [MOXIFLOXACIN] | 2.3 µM (≈ 0.923 µg/mL) | 3.4 µM | < 0.5 µM | 286 µM (≈ 115 µg/mL) | < 0.5 µM | 286 µM (≈ 115 µg/mL) | 1.1 µM (≈ 0.442 µg/mL) | < 0.5 µM | < 0.5 µM | < 0.5 µM | < 0.5 µM | < 4.3 µM | 1.1 µM (≈ 0.442 µg/mL) | 5.78 µM | 71.5 µM | – | – | –
COc1c(N2C[C@@H]3CCCN(C(C)=O)[C@@H]3C2)c(F)cc2c(=O)c(C(=O)N[C@H]3C(O)O[C@H](CO)[C@@H](O)[C@@H]3O)cn(C3CC3)c12 (stereo not given in full) | 1.7 µM (≈ 1.03 µg/mL) | 310 µM | inactive | 207 µM (≈ 125 µg/mL) | 103 µM | 207 µM (≈ 125 µg/mL) | 1.7 µM (≈ 1.03 µg/mL) | 828 µM | 207 µM | 207 µM | 207 µM | inactive | 207 µM (≈ 125 µg/mL) | 5.08 µM | 51.8 µM | – | 100 | –
